In general, inhibition refers to the change of the read-out against control, counted positive when it falls. In general, pIC50 refers to −log10 of the IC50, conventionally taken in molar units.

pIC50: −log10 of the molar value. Active and inactive are the calls of the source. The rule behind the calls is not given here.

The subject of test [1] is Streptococcus pneumoniae. The experiment in a line: Inhibition of penicillin-resistant Streptococcus pneumoniae 159 recombinant MurM at 1 mM by liquid scintillation counting.
Test [2] is described as follows: Inhibition of penicillin-resistant Streptococcus pneumoniae 159 recombinant MurM by liquid scintillation counting. As to conditions: for pIC50: read-out: IC50.
Test [3] concerns the target T1, Serine--tRNA ligase (Streptococcus pneumoniae serotype 4 (strain ATCC BAA-334 / TIGR4)) (UniProt Q97SG0).
T1 sequence (whole entry): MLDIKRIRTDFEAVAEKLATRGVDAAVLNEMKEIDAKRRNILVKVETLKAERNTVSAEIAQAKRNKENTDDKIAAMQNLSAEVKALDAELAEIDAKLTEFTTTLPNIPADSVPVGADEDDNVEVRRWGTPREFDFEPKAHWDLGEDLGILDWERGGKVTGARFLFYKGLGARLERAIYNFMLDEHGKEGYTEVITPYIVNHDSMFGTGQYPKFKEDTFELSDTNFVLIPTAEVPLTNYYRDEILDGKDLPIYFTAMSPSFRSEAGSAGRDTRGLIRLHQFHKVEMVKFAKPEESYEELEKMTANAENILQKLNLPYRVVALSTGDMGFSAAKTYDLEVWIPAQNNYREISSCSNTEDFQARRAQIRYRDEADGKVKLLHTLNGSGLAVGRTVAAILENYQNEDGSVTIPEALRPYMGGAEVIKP
The experiment in a line: Inhibition of Streptococcus pneumoniae seryl tRNA synthetase expressed in Escherichia coli BL21 (DE3) assessed as formation of [3H]seryl tRNA at 1 mM.

The subject of another test is Micrococcus flavus. The test is described as follows: Antimicrobial activity against Micrococcus flavus expressing femABX gene at 1 to 5 mM by NCCLS method. It is filed as functional, organism-based. In a few lines:
(§1)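 Growth inhibition in liquid culture per NCCLS protocol, compounds at 1–5 mM final concentration; strains tested: S. pneumoniae 159 and pn16, S. aureus MRSA and MSSA, E. faecalis, M. flavus, E. coli.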

For test [4], the target named is T1, Serine--tRNA ligase (Streptococcus pneumoniae serotype 4 (strain ATCC BAA-334 / TIGR4)). The experiment in a line: Inhibition of Streptococcus pneumoniae seryl tRNA synthetase expressed in Escherichia coli BL21 (DE3) assessed as formation of [3H]seryl tRNA at 100 uM.
For test [5], the system named is Streptococcus pneumoniae. The test is described as follows: Antibacterial activity against penicillin- resistant Streptococcus pneumoniae 159 at 1 mM by NCCLS method. The format is functional, organism-based. The essentials: as §1
The test system of test [6] is Staphylococcus aureus. The test is described as follows: Antimicrobial activity against methicillin-resistant Staphylococcus aureus expressing femABX gene at 1 to 5 mM by NCCLS method. The format is functional, organism-based. The essentials:
as §1

The target of test [7] is T2, Alanine--tRNA ligase (Streptococcus pneumoniae serotype 4 (strain ATCC BAA-334 / TIGR4)) (UniProt Q97Q48).
T2 sequence (whole entry): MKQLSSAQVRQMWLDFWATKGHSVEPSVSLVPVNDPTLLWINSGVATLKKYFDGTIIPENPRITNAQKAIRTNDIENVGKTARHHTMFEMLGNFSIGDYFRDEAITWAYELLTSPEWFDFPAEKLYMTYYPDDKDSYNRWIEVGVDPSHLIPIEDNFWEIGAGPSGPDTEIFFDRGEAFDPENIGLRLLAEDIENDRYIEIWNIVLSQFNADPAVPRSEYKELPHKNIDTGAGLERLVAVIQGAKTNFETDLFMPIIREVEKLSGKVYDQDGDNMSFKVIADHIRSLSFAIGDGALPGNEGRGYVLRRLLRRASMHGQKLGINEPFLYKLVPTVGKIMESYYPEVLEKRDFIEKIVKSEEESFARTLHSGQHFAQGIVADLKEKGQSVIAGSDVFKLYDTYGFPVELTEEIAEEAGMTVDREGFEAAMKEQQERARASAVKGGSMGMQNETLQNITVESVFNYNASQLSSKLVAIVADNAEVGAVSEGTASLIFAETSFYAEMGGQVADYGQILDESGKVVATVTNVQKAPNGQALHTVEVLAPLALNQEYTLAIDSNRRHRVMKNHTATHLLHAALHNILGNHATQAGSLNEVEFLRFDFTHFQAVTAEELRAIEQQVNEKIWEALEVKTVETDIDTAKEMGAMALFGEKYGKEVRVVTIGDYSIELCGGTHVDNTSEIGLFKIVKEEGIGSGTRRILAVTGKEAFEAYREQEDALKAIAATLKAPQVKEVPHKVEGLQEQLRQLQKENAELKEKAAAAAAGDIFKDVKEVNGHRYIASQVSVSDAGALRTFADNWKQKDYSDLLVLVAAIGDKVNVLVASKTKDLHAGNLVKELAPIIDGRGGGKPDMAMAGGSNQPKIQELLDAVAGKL
The test is described as follows: Inhibition of Streptococcus pneumoniae alanyl tRNA synthetase expressed in Escherichia coli BL21 (DE3) assessed as formation of [3H]alanyl tRNA at 100 uM.

Test [8] relates to Staphylococcus aureus. The experiment in a line: Antimicrobial activity against methicillin-susceptible Staphylococcus aureus expressing femABX gene at 1 to 5 mM by NCCLS method. It is filed as functional, organism-based. In a few lines: as §1
Test [9] addresses T2, Alanine--tRNA ligase (Streptococcus pneumoniae serotype 4 (strain ATCC BAA-334 / TIGR4)). The test is described as follows: Inhibition of Streptococcus pneumoniae alanyl tRNA synthetase expressed in Escherichia coli BL21 (DE3) assessed as formation of [3H]alanyl tRNA at 1 mM.
A further test has as its system Enterococcus faecalis. The test is described as follows: Antimicrobial activity against Enterococcus faecalis expressing femABX gene at 1 to 5 mM by NCCLS method. The format is functional, organism-based. In a few lines: as §1

Consider `COc1ccc(C[C@H](N)C(=O)N[C@H]2[C@@H](O)[C@H](n3cnc4c(N(C)C)ncnc43)O[C@@H]2CO)cc1`, for which the inhibition in the test on Streptococcus pneumoniae [1] is 0%.

With `CC(NC(=O)OCc1ccccc1)P(=O)(O)O[C@H]1C[C@H](n2cnc3c(N)ncnc32)O[C@@H]1CO` (stereo partly specified), in the test with Streptococcus pneumoniae [1], the inhibition was 0%.

Take `CC(N)P(=O)(O)O[C@@H]1[C@H](O)[C@@H](CO)O[C@H]1n1cnc2c(N)ncnc21` (stereo partly specified): the pIC50 in test [2] is 3.11. For the same compound, the inhibition in the test with Streptococcus pneumoniae [1] was 55%.

As to `CNC(=O)OC[C@H]1O[C@@H](n2cnc3c(N)ncnc32)C[C@@H]1OP(=O)(O)C(C)N` (stereo partly specified), the inhibition in the test on Streptococcus pneumoniae [1] was found to be 3%.

On to `COC(=O)[C@H](CCCCNP(=O)(OC)C(NC(=O)OCc1ccccc1)c1ccccc1)NC(=O)OC(C)(C)C` (stereo partly specified), for which the result with Streptococcus pneumoniae [1] was inactive.

As for `CCCCOP(=O)(NCCCC[C@H](NC(=O)OC(C)(C)C)C(=O)OC)C(C)NC(=O)OCc1ccccc1` (stereo partly specified), the outcome with Streptococcus pneumoniae [1] was inactive.

`CC(N)P(=O)(O)O[C@H]1[C@@H](O)[C@H](n2cnc3c(N)ncnc32)O[C@@H]1CO` (stereo partly specified): in [2], the IC50 result is “Not Active”.

Consider `CC(NC(=O)OCc1ccccc1)P(=O)(O)O[C@H]1C[C@H](n2cnc3c(N)ncnc32)O[C@@H]1CO[Si](C)(C)C(C)(C)C` (stereo partly specified), for which the inhibition in the test with Streptococcus pneumoniae [1] was found to be 0%.

Take `Nc1ncnc2c1ncn2[C@H]1C[C@H](O)[C@@H](CO)O1`: the inhibition in the test on Streptococcus pneumoniae [1] was found to be 13%.

Turning to `CC(N)P(=O)(O)O[C@H]1C[C@H](n2cnc3c(N)ncnc32)O[C@@H]1CO` (stereo partly specified), the inhibition in test [3] stood at 28%; in the test with Streptococcus pneumoniae [1], 95%; in test [9], 22%. Moreover, the outcome in the test on Micrococcus flavus, in the test on Staphylococcus aureus [6], in the test with Staphylococcus aureus [8] and in the test with Enterococcus faecalis was inactive. For the same compound, the inhibition result in test [4] and in test [7] was “inactive” in each case. Moreover, in [2], the pIC50 is 4.00. Besides, the “growth inhibition (GI)” value in the test with Streptococcus pneumoniae [5] was “inactive”.

In the case of `CCCNP(=O)(OC)C(CC)NC(=O)OCc1ccccc1` (stereo unspecified), the result with Streptococcus pneumoniae [1] was inactive.

As for `COCCOP(=O)(NCCCC[C@H](NC(=O)OC(C)(C)C)C(=O)OC)C(C)NC(=O)OCc1ccccc1` (stereo partly specified), in the test with Streptococcus pneumoniae [1], the result was inactive.

With `CCCNP(=O)(OC)C(NC(=O)OCc1ccccc1)c1ccccc1` (stereo unspecified), in the test with Streptococcus pneumoniae [1], the result was inactive.

Take `COC(=O)[C@H](CCCCNP(=O)(OC)C(C)NC(=O)OCc1ccccc1)NC(=O)OC(C)(C)C` (stereo partly specified): the outcome with Streptococcus pneumoniae [1] was inactive.

Regarding `CC(NC(=O)OCc1ccccc1)P(=O)(O)O[C@H]1C[C@H](n2cnc3c(NC(=O)c4ccccc4)ncnc32)O[C@@H]1CO[Si](C)(C)C(C)(C)C` (stereo partly specified), in the test with Streptococcus pneumoniae [1], the inhibition is 0%.

As for `CC(N)P(=O)(O)O[C@H]1C[C@H](n2cnc3c(N)ncnc32)O[C@@H]1CO[Si](C)(C)C(C)(C)C` (stereo partly specified), in the test with Streptococcus pneumoniae [1], the inhibition was determined as 0%.

Take `CCCNP(=O)(OC)C(C)NC(=O)OCc1ccccc1` (stereo unspecified): the result with Streptococcus pneumoniae [1] was inactive.

As for `CCCCOP(=O)(NCCC)C(C)NC(=O)OCc1ccccc1` (stereo unspecified), the outcome in the test on Streptococcus pneumoniae [1] was inactive.

As to `CCCNP(=O)(OCCOC)C(C)NC(=O)OCc1ccccc1` (stereo unspecified), the outcome with Streptococcus pneumoniae [1] was inactive.

Take `Nc1ncnc2c1ncn2[C@H]1C[C@H](OP(=O)(O)O)[C@@H](CO)O1`: the inhibition in the test on Streptococcus pneumoniae [1] is 15%.

For the origin of these results see ChEMBL document CHEMBL1138621, “Inhibition of tRNA-dependent ligase MurM from Streptococcus pneumoniae by phosphonate and sulfonamide inhibitors” (Bioorg Med Chem, 2009).
